Source: ChEMBL document CHEMBL1128562, “1-Phenyl-3-amino-1,2,3,4-tetrahydronaphthalenes and related derivatives as ligands for the neuromodulatory sigma 3 receptor: further structure-activity relationships” (J Med Chem, 1995)

Legend:
[1] = molecular target: D(1A) dopamine receptor (Rattus norvegicus) (UniProt P18901); assay: Binding affinity against Dopamine receptor D1 by using [3H]SCH-23390 as radioligand
Outline: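 Rat corpus striatum homogenate (30 μg protein) in 10 mM Tris with 150 mM NaCl, pH 7.4. Incubated 30 min at 30 °C with 0.3 nM [3H]SCH-23390; 300 nM cis-(Z)-flupenthixol defined nonspecific binding. Test ligand at 6–8 concentrations (0.01–10 000 nM) in triplicate, then filtration and scintillation counting. IC50 from sigmoidal fit converted to K0.5 = IC50/(1 + L/KD); assay repeated twice, ± SEM.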

[2] = molecular target: D(2) dopamine receptor (Rattus norvegicus) (UniProt P61169); assay: Binding affinity against Dopamine receptor D2 by using [3H]- radioligand
Outline: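 D2 competition assay on rat corpus striatum homogenate (30 μg protein) in 10 mM Tris/150 mM NaCl, pH 7.4, at 30 °C for 90 min. Radioligand was 0.065 nM [3H]emonapride (YM-09151); 250 nM (+)-butaclamol defined nonspecific binding. Six to eight test concentrations spanning 0.01–10 000 nM, in triplicate. Sigmoidal-fit IC50 converted to K0.5 via IC50/(1 + L/KD); repeated twice, ± SEM.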

[3] = Binding affinity against Sigma receptor type 3 by using [3H]-(-)-H2-PAT as radioligand; settings: Rattus norvegicus
[4] = molecular target: D(3) dopamine receptor (Homo sapiens) (UniProt P35462); assay: Binding affinity against Dopamine receptor D3 by using [3H]- radioligand
[5] = molecular target: D(1A) dopamine receptor (Rattus norvegicus) (UniProt P18901)
[6] = molecular target: D(2) dopamine receptor (Rattus norvegicus) (UniProt P61169)
[7] = molecular target: Sigma non-opioid intracellular receptor 1 (Rattus norvegicus) (UniProt Q9R0C9)
Sigma non-opioid intracellular receptor 1 (Rattus norvegicus), sequence (Q9R0C9 whole entry): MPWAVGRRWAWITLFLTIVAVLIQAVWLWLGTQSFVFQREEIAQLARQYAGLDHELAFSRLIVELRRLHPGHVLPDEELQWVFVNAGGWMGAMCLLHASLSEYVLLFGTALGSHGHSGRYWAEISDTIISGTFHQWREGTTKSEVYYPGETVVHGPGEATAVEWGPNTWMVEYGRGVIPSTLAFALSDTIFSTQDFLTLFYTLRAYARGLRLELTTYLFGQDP

D(1A) dopamine receptor (Rattus norvegicus), sequence (P18901 whole entry): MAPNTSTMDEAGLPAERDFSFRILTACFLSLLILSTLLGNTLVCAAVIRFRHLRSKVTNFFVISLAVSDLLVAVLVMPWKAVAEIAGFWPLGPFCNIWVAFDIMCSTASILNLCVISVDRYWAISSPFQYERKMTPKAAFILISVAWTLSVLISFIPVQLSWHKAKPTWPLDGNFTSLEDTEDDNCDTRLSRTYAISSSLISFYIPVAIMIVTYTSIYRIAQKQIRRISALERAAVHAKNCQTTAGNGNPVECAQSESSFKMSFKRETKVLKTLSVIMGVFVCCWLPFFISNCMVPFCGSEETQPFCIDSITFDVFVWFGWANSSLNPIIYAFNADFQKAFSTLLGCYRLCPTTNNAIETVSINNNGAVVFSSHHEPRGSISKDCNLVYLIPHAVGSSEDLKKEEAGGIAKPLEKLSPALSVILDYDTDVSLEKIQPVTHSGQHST
D(2) dopamine receptor (Rattus norvegicus), sequence (P61169 whole entry): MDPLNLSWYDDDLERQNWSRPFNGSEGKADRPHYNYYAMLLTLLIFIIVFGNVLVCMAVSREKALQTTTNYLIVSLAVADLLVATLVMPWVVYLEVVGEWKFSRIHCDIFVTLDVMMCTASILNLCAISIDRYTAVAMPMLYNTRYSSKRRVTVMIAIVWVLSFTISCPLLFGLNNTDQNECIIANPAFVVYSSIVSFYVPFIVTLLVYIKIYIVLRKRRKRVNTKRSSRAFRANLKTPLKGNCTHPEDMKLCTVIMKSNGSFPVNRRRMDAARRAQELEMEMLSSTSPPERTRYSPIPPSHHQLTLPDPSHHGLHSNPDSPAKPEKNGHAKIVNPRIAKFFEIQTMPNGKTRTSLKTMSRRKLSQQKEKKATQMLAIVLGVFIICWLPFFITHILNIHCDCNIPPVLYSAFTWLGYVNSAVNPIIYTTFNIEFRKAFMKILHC
D(3) dopamine receptor (Homo sapiens), sequence (P35462 whole entry, looked up): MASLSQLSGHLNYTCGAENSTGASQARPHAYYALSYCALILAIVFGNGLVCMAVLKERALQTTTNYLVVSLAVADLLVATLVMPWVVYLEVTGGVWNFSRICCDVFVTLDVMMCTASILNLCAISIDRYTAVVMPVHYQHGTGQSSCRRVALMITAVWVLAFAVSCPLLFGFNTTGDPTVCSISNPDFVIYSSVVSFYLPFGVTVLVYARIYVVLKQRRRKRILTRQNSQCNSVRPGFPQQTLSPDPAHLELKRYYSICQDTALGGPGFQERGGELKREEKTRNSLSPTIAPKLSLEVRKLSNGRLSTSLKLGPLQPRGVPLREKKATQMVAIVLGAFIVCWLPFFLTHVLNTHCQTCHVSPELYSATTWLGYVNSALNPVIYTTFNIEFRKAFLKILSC

Structure (SMILES)	Ki 0.5 [1]	Ki 0.5 [2]	Ki 0.5 [3]	Ki 0.5 [4]	Ki 0.5 [5]	Ki 0.5 [6]	Ki 0.5 [7]
c1ccc(CCCN[C@@H]2Cc3ccccc3[C@@H](c3ccccc3)C2)cc1	> 5000 nM	5000 nM	2530 nM	–	–	–	–
CN(C)[C@H]1Cc2ccccc2[C@@](C)(c2ccccc2)C1	> 2500 nM	> 5000 nM	2.5 nM	1000 nM	–	–	–
CN(C)[C@@H]1CCc2ccccc2[C@@H](c2ccccc2)C1	> 5000 nM	5000 nM	21.8 nM	1000 nM	–	–	–
CN(C)[C@@H]1CCc2ccccc2[C@H]1c1ccccc1	> 5000 nM	> 5000 nM	980 nM	> 1000 nM	–	–	–
c1ccc(CCCCN[C@@H]2Cc3ccccc3[C@@H](c3ccccc3)C2)cc1	1530 nM	1600 nM	1050 nM	–	–	–	–
CN(CCCc1ccccc1)[C@@H]1Cc2ccccc2[C@@H](c2ccccc2)C1	380 nM	540 nM	300 nM	–	–	–	–
CN(C)[C@@H]1Cc2ccccc2[C@@H](c2ccccc2)C1 (stereo in doubt; 2)	2500 nM	5000 nM	1.1 nM	1000 nM	–	–	–
CN(C)[C@@H]1Cc2ccccc2[C@@H](c2ccccc2)C1 (stereo in doubt; (+)-2)	> 5000 nM	> 5000 nM	13.5 nM	1000 nM	–	–	–
CN(C)[C@@H]1Cc2ccccc2[C@@H](c2ccccc2)C1 (stereo in doubt; (-)-2)	> 5000 nM	> 5000 nM	0.5 nM	> 1000 nM	–	–	–
CN[C@@H]1Cc2ccccc2[C@@H](c2ccccc2)C1	> 5000 nM	> 5000 nM	120 nM	> 1000 nM	–	–	–
CN(C)[C@H]1CCc2ccccc2[C@H](c2ccccc2)C1	> 5000 nM	> 5000 nM	120 nM	> 1000 nM	–	–	–
CN(CCc1ccccc1)[C@@H]1Cc2ccccc2[C@@H](c2ccccc2)C1	54 nM	370 nM	150 nM	–	–	–	–
CN(C)[C@@H]1Cc2ccccc2[C@@](C)(c2ccccc2)C1	> 5000 nM	> 5000 nM	18.2 nM	> 1000 nM	–	–	–
CN(C)[C@@H]1Cc2ccccc2[C@H](c2ccccc2)C1	–	–	74 nM	–	–	–	–
C[N+](C)(C)[C@@H]1Cc2ccccc2[C@@H](c2ccccc2)C1	> 5000 nM	> 2500 nM	35 nM	> 1000 nM	–	–	–
CN(CCCCc1ccccc1)[C@@H]1Cc2ccccc2[C@@H](c2ccccc2)C1	440 nM	240 nM	280 nM	–	–	–	–
CN(C)[C@@H]1CCc2ccccc2[C@@H]1c1ccccc1	> 5000 nM	> 5000 nM	1300 nM	> 1000 nM	–	–	–
CN(C)[C@@H]1Cc2cc(Cl)c(O)cc2[C@@H](c2ccccc2)C1	–	–	0.3 nM	300 nM	420 nM	260 nM	2000 nM
